Measurements gathered from unrelated publications.
Each line is one published result; the experiments were not run side by side.
Target: RAC-gamma serine/threonine-protein kinase (AKT3, Homo sapiens, UniProt Q9Y243)

| SMILES | observed | action | technique | concentration | endpoint | value |
| --- | --- | --- | --- | --- | --- | --- |
| CNc1cccc2cc(C(=O)Nc3ccc(C(=O)O)cc3)c(=O)[nH]c12 | enzyme activity | inhibitor | – | 10 µM | inhibition | 5.8% |
| Cn1nc(C(F)(F)F)cc1-c1cnc(N2CCc3cc(S(=O)(=O)Nc4c(F)cc(Cl)cc4F)cc(N4CCCC4=O)c32)nc1 | cell-free assay | – | competition with immobilised ligand | 1 µM | remaining binding | 84% |
| Cc1cc(NC(=O)c2cccc3cc(-c4cccc5[nH]nc(N)c45)ccc23)ccc1F | enzyme activity | inhibitor | – | 0.1 µM | activity vs control | 90% |
| O=C(N1CCS(=O)(=O)CC1)N1C[C@H](c2ccc(OC(F)(F)F)cc2)C[C@H](c2nc(C3CC3)no2)C1 | cell-free assay | – | competition with immobilised ligand | 1 µM | remaining binding | 100% |
| CCCOc1ccc(OC)c(F)c1C(=O)c1ccc(C(=O)N[C@@H]2CNC[C@H]2NC(=O)c2ccc3[nH]ncc3c2)cc1 | enzyme activity | inhibitor | – | 50 nM | remaining activity | 97% |
| CC/C(=N\NC(=O)NCc1cccc(O)c1)c1ccc(O)c(C)c1O | enzyme activity | inhibitor | – | 0.1 µM | inhibition | 22.8% |
| COc1cc2ncnc(Nc3ccc(Oc4ccccc4)cc3C)c2cc1OC | enzyme activity | inhibitor | – | 1 µM | inhibition | 6% |
| CC(=O)N1CCC(c2ccc(C(=O)NC3=NCCN3)cc2C(F)(F)F)CC1 | cell-free assay | – | competition with immobilised ligand | 1 µM | remaining binding | 100% |
| Cc1sc(C(=O)NC2COC2)cc1-n1cc(NC(=O)Nc2c(F)cccc2Cl)cn1 | enzyme activity | inhibitor | – | 10 µM | remaining activity | 94.8% |
| N#CCCc1ccc2c(c1)-c1[nH]c3ccc([N+](=O)[O-])cc3c1CC(=O)N2 | cell-free assay | – | – | 0.5 µM | remaining signal | 95.5% |
| CNC(=O)c1cc(Oc2ccc(NC(=O)Nc3ccc(Cl)c(C(F)(F)F)c3)cc2)ccn1 | enzyme activity | inhibitor | – | 10 µM | inhibition | -1% |
| Cn1c2c(Cl)c(Cl)ccc2c2cc[nH]c(=O)c21 | thermal stability | – | DSF | 10 µM | ΔTm | 0 °C |
| COc1cc(Cl)c(C(=O)N[C@@H](CN[C@H]2CC[C@@H](N)CC2)Cc2ccc(C#N)cc2)cc1-c1ccc(CN[C@H](C)c2ccc(C)cc2)o1 | enzyme activity | inhibitor | – | 1 µM | remaining activity | 97% |
| Cc1c(NC(=O)c2cc(C(N)=O)nc3cc(F)ccc23)c(C(F)(F)F)nn1Cc1ccc(C(C)(C)C)cc1 | cell-free assay | – | competition with immobilised ligand | 1 µM | remaining binding | 100% |
| Cn1c2c(Cl)c(Cl)ccc2c2cn[nH]c(=O)c21 | thermal stability | – | DSF | 10 µM | ΔTm | 0.1 °C |
| CN1CC(Oc2cnc(C#N)cc2-c2ccn3nc(NC(=O)C4CC4)cc3c2)C1 | enzyme activity | inhibitor | – | 1 µM | inhibition | 7% |

| SMILES | observed | action | technique | concentration | endpoint | value |
| --- | --- | --- | --- | --- | --- | --- |
| C[C@@H]1CCN(C(=O)CC#N)C[C@@H]1N(C)c1ncnc2[nH]ccc12 | cell-free assay | inhibitor | – | 0.5 µM | remaining signal | 85.8% |
| Cn1c2c(c3ccc(Cl)c(Cl)c31)C(C#N)C1(CCN(C(=O)OC(C)(C)C)CC1)NC2=O (racemic) | thermal stability | – | DSF | 10 µM | ΔTm | -0.1 °C |
| O=C1NC(=O)c2cc(Nc3ccc(F)cc3)c(Nc3ccc(F)cc3)cc21 | cell-free assay | – | – | 0.5 µM | remaining signal | 100% |
| Cc1cnc(NC2CCOCC2)nc1-n1cnc(C(=O)NC(CN)c2cc(F)cc(Cl)c2)c1 (stereo not shown) | enzyme activity | inhibitor | radiometric | 1 µM | remaining activity | 78% |
| Cn1c2c(Cl)c(Cl)ccc2c2cc(N)[nH]c(=O)c21 | thermal stability | – | DSF | 10 µM | ΔTm | 0.3 °C |
| Cc1ccc(NC(=O)c2ccc(CN3CCN(C)CC3)cc2)cc1Nc1nc(-c2cccnc2)cs1 | cell-free assay | – | – | 0.5 µM | remaining signal | 102% |
| Cn1c2c(c3ccc(Cl)c(Cl)c31)C(C#N)C1(CCNCC1)NC2=O (racemic) | thermal stability | – | DSF | 10 µM | ΔTm | -0.1 °C |
| FC(F)(F)c1ccc2c(c1)nc(-c1cccnc1)n2C1CC1 | cell-free assay | – | competition with immobilised ligand | 1 µM | remaining binding | 100% |
| CC(C)(C)c1nc(-c2cccc(NS(=O)(=O)c3c(F)cccc3F)c2F)c(-c2ccnc(N)n2)s1 | enzyme activity | inhibitor | radiometric | 1 µM | remaining activity | 80% |
| CO[C@@H](C)c1c(Nc2ccc([C@@H](N(C)C(=O)C3CCS(=O)(=O)CC3)C(F)(F)F)cc2)cnc2cc(Cl)nn12 | cell-free assay | – | competition with immobilised ligand | 1 µM | remaining binding | 65% |
| Cn1c2c(c3ccc(Cl)c(Cl)c31)C(C#N)C1(CCCC1)NC2=O (stereo not shown) | thermal stability | – | DSF | 10 µM | ΔTm | -0.1 °C |
| Cn1nc(C(=O)NCc2ccc(C(=O)O)cc2)cc1-c1ccc2[nH]ccc2c1 | cell-free assay | – | competition with immobilised ligand | 0.1 µM | remaining binding | 88% |
| Cc1ccc(NC(=O)c2ccc(C)c(C(F)(F)F)c2)cc1C#Cc1nn(C2CCC(O)CC2)c2ncnc(N)c12 (stereo not shown) | cell-free assay | – | – | 10 µM | remaining signal | 94% |
| O=C(Nc1ccc(Oc2ccc(F)cc2)cc1)N1CCc2ncccc2[C@H]1c1ccc(F)cc1 | cell-free assay | – | competition with immobilised ligand | 1 µM | remaining binding | 95% |
| Cc1ccc(Nc2nccc(N(C)c3ccc4c(C)n(C)nc4c3)n2)cc1S(N)(=O)=O | enzyme activity | inhibitor | – | 0.5 µM | remaining activity | 93.3% |
